Assay results reported in ChEMBL document CHEMBL4118285, “Synthesis and antibacterial activity of novel ketolides with 11,12-quinoylalkyl side chains” (2018).
Converted amounts (≈) assume the structure as drawn.

Tests used:
Format in all cases: functional
[1] = system: Staphylococcus aureus; test: Antibacterial activity against methicillin-sensitive Staphylococcus aureus ATCC 29213 by broth microdilution method
How it was run: (§1)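 MICs were determined by broth microdilution following CLSI recommendations, with clarithromycin and telithromycin run as reference antibiotics.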

[2] = system: Staphylococcus aureus; test: Antibacterial activity against methicillin-resistant Staphylococcus aureus ATCC 33591 by broth microdilution method
How it was run: (§2)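 MIC values were determined by broth microdilution following Clinical and Laboratory Standards Institute (CLSI) recommendations.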

[3] = system: Staphylococcus epidermidis; test: Antibacterial activity against methicillin-sensitive Staphylococcus epidermidis ATCC 12228 by broth microdilution method; how it was run: as §1
[4] = system: Staphylococcus epidermidis; test: Antibacterial activity against methicillin-resistant Staphylococcus epidermidis 13-3 by broth microdilution method; how it was run: as §2
[5] = system: Streptococcus pyogenes; test: Antibacterial activity against […] Streptococcus pyogenes 12-8 by broth microdilution method; how it was run: as §1
[6] = system: Streptococcus pyogenes; test: Antibacterial activity against methicillin-resistant Streptococcus pyogenes 12-1 by broth microdilution method; how it was run: as §2
[7] = system: Moraxella catarrhalis; test: Antibacterial activity against clarithromycin-sensitive Moraxella catarrhalis 12-1 by broth microdilution method; how it was run: as §1
[8] = system: Klebsiella pneumoniae; test: Antibacterial activity against extended spectrum beta-lactamases producing Klebsiella pneumoniae ATCC 700603 by broth microdilution method; how it was run: as §1
[9] = system: Moraxella catarrhalis; test: Antibacterial activity against clarithromycin-resistant Moraxella catarrhalis 12-2 by broth microdilution method; how it was run: as §2
[10] = system: Escherichia coli; test: Antibacterial activity against extended spectrum beta-lactamases non-producing Escherichia coli ATCC 25922 by broth microdilution method; how it was run: as §1
[11] = system: Pseudomonas aeruginosa; test: Antibacterial activity against Pseudomonas aeruginosa ATCC 27853 by broth microdilution method; how it was run: as §1
[12] = system: Staphylococcus aureus; test: Antibacterial activity against methicillin-sensitive Staphylococcus aureus 11B122 by broth microdilution method; how it was run: as §1
[13] = system: Staphylococcus aureus; test: Antibacterial activity against methicillin-resistant Staphylococcus aureus 11B117 by broth microdilution method; how it was run: as §2
[14] = system: Staphylococcus epidermidis; test: Antibacterial activity against methicillin-sensitive Staphylococcus epidermidis 11X315 by broth microdilution method; how it was run: as §2
[15] = system: Staphylococcus epidermidis; test: Antibacterial activity against methicillin-resistant Staphylococcus epidermidis 11C176 by broth microdilution method; how it was run: as §2
[16] = system: Streptococcus pneumoniae; test: Antibacterial activity against erythromycin-sensitive Streptococcus pneumoniae 11G364 by broth microdilution method; how it was run: as §1
[17] = system: Streptococcus pneumoniae; test: Antibacterial activity against erythromycin-resistant Streptococcus pneumoniae 11 J011 by broth microdilution method; how it was run: as §2
[18] = system: Streptococcus pyogenes; test: Antibacterial activity against erythromycin-sensitive Streptococcus pyogenes 11L264 by broth microdilution method; how it was run: as §1
[19] = system: Streptococcus pyogenes; test: Antibacterial activity against erythromycin-resistant Streptococcus pyogenes 11 N369 by broth microdilution method; how it was run: as §2
[20] = system: Haemophilus influenzae; test: Antibacterial activity against azithromycin-sensitive Haemophilus influenzae 11P042 by broth microdilution method; how it was run: as §1
[21] = system: Haemophilus influenzae; test: Antibacterial activity against azithromycin-resistant Haemophilus influenzae 11Q373 by broth microdilution method; how it was run: as §2

Compound | MIC [1] | MIC [2] | MIC [3] | MIC [4] | MIC [5] | MIC [6] | MIC [7] | MIC [8] | MIC [9] | MIC [10] | MIC [11] | MIC [12] | MIC [13] | MIC [14] | MIC [15] | MIC [16] | MIC [17] | MIC [18] | MIC [19] | MIC [20] | other results
CC[C@H]1OC(=O)[C@H](C)C(=O)[C@H](C)[C@@H](O[C@@H]2O[C@H](C)C[C@H](N(C)C)[C@H]2O)[C@](C)(OC)C[C@@H](C)C(=O)[C@H](C)[C@H]2N(CC/C=C/c3cncc4cc(OC)ccc34)C(=O)O[C@]12C | 0.06 µg/mL (≈ 0.0728 µM) | 64 µg/mL (≈ 77.7 µM) | 0.015 µg/mL (≈ 0.0182 µM) | 64 µg/mL (≈ 77.7 µM) | 0.015 µg/mL (≈ 0.0182 µM) | 32 µg/mL (≈ 38.8 µM) | 0.015 µg/mL (≈ 0.0182 µM) | > 256 µg/mL | 8 µg/mL (≈ 9.71 µM) | 64 µg/mL (≈ 77.7 µM) | 64 µg/mL (≈ 77.7 µM) | – | – | – | – | – | – | – | – | – | –
CC[C@H]1OC(=O)[C@H](C)C(=O)[C@H](C)[C@@H](O[C@@H]2O[C@H](C)C[C@H](N(C)C)[C@H]2O)[C@](C)(OC)C[C@@H](C)C(=O)[C@H](C)[C@H]2N(CCCSc3cnc4ccccc4c3)C(=O)O[C@]12C | – | – | – | – | – | – | – | – | – | – | – | 0.125 µg/mL (≈ 0.154 µM) | > 64 µg/mL | 0.125 µg/mL (≈ 0.154 µM) | 0.125 µg/mL (≈ 0.154 µM) | 0.008 µg/mL (≈ 0.00983 µM) | 0.125 µg/mL (≈ 0.154 µM) | 0.016 µg/mL (≈ 0.0197 µM) | 0.5 µg/mL (≈ 0.614 µM) | 16 µg/mL (≈ 19.7 µM) | MIC [21]: 32 µg/mL (≈ 39.3 µM)
CC[C@H]1OC(=O)[C@H](C)C(=O)[C@H](C)[C@@H](O[C@@H]2O[C@H](C)C[C@H](N(C)C)[C@H]2O)[C@](C)(OC)C[C@@H](C)C(=O)[C@H](C)[C@H]2N(CCCOc3cnc4ccccc4c3)C(=O)O[C@]12C | – | – | – | – | – | – | – | – | – | – | – | 0.125 µg/mL (≈ 0.157 µM) | > 64 µg/mL | 0.062 µg/mL (≈ 0.0777 µM) | 0.25 µg/mL (≈ 0.313 µM) | ≤ 0.004 µg/mL | 0.062 µg/mL (≈ 0.0777 µM) | 0.008 µg/mL (≈ 0.01 µM) | 1 µg/mL (≈ 1.25 µM) | 1 µg/mL (≈ 1.25 µM) | MIC [21]: 8 µg/mL (≈ 10 µM)
CC[C@H]1OC(=O)[C@H](C)C(=O)[C@H](C)[C@@H](O[C@@H]2O[C@H](C)C[C@H](N(C)C)[C@H]2O)[C@](C)(OC)C[C@@H](C)C(=O)[C@H](C)[C@H]2N(CC/C=C/c3cncc4cc(OCc5ccccc5)ccc34)C(=O)O[C@]12C | 1 µg/mL (≈ 1.11 µM) | 8 µg/mL (≈ 8.89 µM) | 1 µg/mL (≈ 1.11 µM) | 16 µg/mL (≈ 17.8 µM) | 0.25 µg/mL (≈ 0.278 µM) | 8 µg/mL (≈ 8.89 µM) | 0.5 µg/mL (≈ 0.555 µM) | > 256 µg/mL | 8 µg/mL (≈ 8.89 µM) | > 256 µg/mL | > 256 µg/mL | – | – | – | – | – | – | – | – | – | –
CC[C@H]1OC(=O)[C@H](C)C(=O)[C@H](C)[C@@H](O[C@@H]2O[C@H](C)C[C@H](N(C)C)[C@H]2O)[C@](C)(OC)C[C@@H](C)C(=O)[C@H](C)[C@H]2N(CC/C=C/c3cncc4ccc(OCc5ccccc5)cc34)C(=O)O[C@]12C | 1 µg/mL (≈ 1.11 µM) | 8 µg/mL (≈ 8.89 µM) | 1 µg/mL (≈ 1.11 µM) | 8 µg/mL (≈ 8.89 µM) | 0.125 µg/mL (≈ 0.139 µM) | 8 µg/mL (≈ 8.89 µM) | 1 µg/mL (≈ 1.11 µM) | > 256 µg/mL | 4 µg/mL (≈ 4.44 µM) | > 256 µg/mL | > 256 µg/mL | – | – | – | – | – | – | – | – | – | –
CC[C@H]1OC(=O)[C@H](C)C(=O)[C@H](C)[C@@H](O[C@@H]2O[C@H](C)C[C@H](N(C)C)[C@H]2O)[C@](C)(OC)C[C@@H](C)C(=O)[C@H](C)[C@H]2N(CC/C=C/c3cncc4cc(C)ccc34)C(=O)O[C@]12C | 0.06 µg/mL (≈ 0.0743 µM) | 64 µg/mL (≈ 79.2 µM) | 0.06 µg/mL (≈ 0.0743 µM) | 128 µg/mL (≈ 158 µM) | 0.015 µg/mL (≈ 0.0186 µM) | 64 µg/mL (≈ 79.2 µM) | 0.015 µg/mL (≈ 0.0186 µM) | > 256 µg/mL | 32 µg/mL (≈ 39.6 µM) | 64 µg/mL (≈ 79.2 µM) | 64 µg/mL (≈ 79.2 µM) | – | – | – | – | – | – | – | – | – | –
CC[C@H]1OC(=O)[C@@](C)(F)C(=O)[C@H](C)[C@@H](O[C@@H]2O[C@H](C)C[C@H](N(C)C)[C@H]2O)[C@](C)(OC)C[C@@H](C)C(=O)[C@H](C)[C@H]2N(CCCOc3cnc4ccccc4c3)C(=O)O[C@]12C | 0.015 µg/mL (≈ 0.0184 µM) | 64 µg/mL (≈ 78.4 µM) | 0.015 µg/mL (≈ 0.0184 µM) | 128 µg/mL (≈ 157 µM) | 0.015 µg/mL (≈ 0.0184 µM) | 64 µg/mL (≈ 78.4 µM) | 0.015 µg/mL (≈ 0.0184 µM) | 32 µg/mL (≈ 39.2 µM) | 64 µg/mL (≈ 78.4 µM) | 8 µg/mL (≈ 9.8 µM) | 16 µg/mL (≈ 19.6 µM) | – | – | – | – | – | – | – | – | – | –
CC[C@H]1OC(=O)[C@H](C)C(=O)[C@H](C)[C@@H](O[C@@H]2O[C@H](C)C[C@H](N(C)C)[C@H]2O)[C@](C)(OC)C[C@@H](C)C(=O)[C@H](C)[C@H]2N(CCCCn3cnc(-c4cccnc4)c3)C(=O)O[C@]12C [TELITHROMYCIN] | 0.015 µg/mL (≈ 0.0185 µM) | > 256 µg/mL | 0.015 µg/mL (≈ 0.0185 µM) | > 256 µg/mL | 0.03 µg/mL (≈ 0.0369 µM) | > 256 µg/mL | 0.125 µg/mL (≈ 0.154 µM) | 64 µg/mL (≈ 78.8 µM) | > 256 µg/mL | 8 µg/mL (≈ 9.85 µM) | 32 µg/mL (≈ 39.4 µM) | 0.062 µg/mL (≈ 0.0764 µM) | > 64 µg/mL | 0.062 µg/mL (≈ 0.0764 µM) | 0.031 µg/mL (≈ 0.0382 µM) | 0.016 µg/mL (≈ 0.0197 µM) | 0.031 µg/mL (≈ 0.0382 µM) | 0.008 µg/mL (≈ 0.00985 µM) | 0.125 µg/mL (≈ 0.154 µM) | 1 µg/mL (≈ 1.23 µM) | MIC [21]: 4 µg/mL (≈ 4.93 µM)
